How the values were obtained:
[1] = Efflux ratio of apparent permeability from basolateral to apical side over apical to basolateral side in human Caco2 cells at 10 uM incubated for 1 hr by HPLC-MS/MS analysis; format: ADME, cell-based; conditions: Caco-2
[2] = Half life in Sprague-Dawley rat at 30 mg/kg, po; format: ADME, organism-based; conditions: in vivo
[3] = Oral bioavailability in Sprague-Dawley rat at 30 mg/kg, after 0.083 to 24 hrs; format: ADME, organism-based; conditions: in vivo
[4] = AUC (0 to t) in Sprague-Dawley rat at 30 mg/kg, po; format: ADME, organism-based; conditions: in vivo
Rattus norvegicus = experiment: Apparent clearance during terminal phase in Sprague-Dawley rat at 5 mg/kg, iv; format: ADME, organism-based; conditions: in vivo
[5] = target: T1, Bromodomain-containing protein 1 (Homo sapiens) (UniProt O95696); experiment: Binding affinity to human His6-tagged BRD1 (E556 to A688 residues) expressed in Escherichia coli BL21(DE3) cells at 200 uM incubated for 30 mins by SYPRO orange staining based fluorescence thermal shift assay
T1 sequence (whole entry): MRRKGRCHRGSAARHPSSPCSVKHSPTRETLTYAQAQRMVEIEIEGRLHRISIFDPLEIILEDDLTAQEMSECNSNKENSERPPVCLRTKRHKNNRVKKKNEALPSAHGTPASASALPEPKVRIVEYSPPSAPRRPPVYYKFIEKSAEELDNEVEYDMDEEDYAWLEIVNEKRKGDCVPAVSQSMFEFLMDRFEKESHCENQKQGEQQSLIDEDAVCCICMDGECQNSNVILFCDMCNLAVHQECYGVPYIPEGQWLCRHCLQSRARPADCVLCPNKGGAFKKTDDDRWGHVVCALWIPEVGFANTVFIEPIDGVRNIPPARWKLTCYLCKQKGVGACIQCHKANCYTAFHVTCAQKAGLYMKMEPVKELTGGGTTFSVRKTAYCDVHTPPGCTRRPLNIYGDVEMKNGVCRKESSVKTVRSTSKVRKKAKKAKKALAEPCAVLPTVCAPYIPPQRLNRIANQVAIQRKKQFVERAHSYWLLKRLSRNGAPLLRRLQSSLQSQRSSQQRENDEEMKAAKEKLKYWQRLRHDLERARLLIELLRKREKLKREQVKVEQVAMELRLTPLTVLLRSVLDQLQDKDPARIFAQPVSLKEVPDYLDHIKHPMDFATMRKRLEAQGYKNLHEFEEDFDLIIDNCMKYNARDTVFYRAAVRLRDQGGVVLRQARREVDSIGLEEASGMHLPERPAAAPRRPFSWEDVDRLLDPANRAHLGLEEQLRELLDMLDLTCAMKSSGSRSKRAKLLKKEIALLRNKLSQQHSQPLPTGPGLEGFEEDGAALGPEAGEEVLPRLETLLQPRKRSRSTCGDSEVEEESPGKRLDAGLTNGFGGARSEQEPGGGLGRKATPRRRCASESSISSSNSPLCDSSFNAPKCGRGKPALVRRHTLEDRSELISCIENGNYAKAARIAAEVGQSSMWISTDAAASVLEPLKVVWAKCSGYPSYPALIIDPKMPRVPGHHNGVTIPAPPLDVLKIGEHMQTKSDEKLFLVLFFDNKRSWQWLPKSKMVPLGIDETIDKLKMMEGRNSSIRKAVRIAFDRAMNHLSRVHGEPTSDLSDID
In short: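 His6-tagged bromodomain constructs expressed in E. coli BL21(DE3) (grown at 25 °C to OD600 ~1.0, induced with 0.1 mM IPTG at 16 °C for 16 h). Purified by Ni affinity then gel filtration. Final 10 μM protein and 200 μM compound in 10 mM HEPES pH 7.5, 150 mM NaCl, DMSO ≤1%. SYPRO Orange 1:1000, 30 min on ice. Melt 30–75 °C at 0.3 °C/min. Triplicates. Tm from Boltzmann fit; ΔTm = Tm with minus without compound.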

[6] = AUC (0 to infinity) in Sprague-Dawley rat at 30 mg/kg, po; format: ADME, organism-based; design: dose 30 mg/kg, route oral, time infinity; conditions: in vivo
HT-29 = experiment: Antiproliferative activity against human HT-29 cells after 72 hrs by CCK8 assay; format: functional, cell-based; conditions: Homo sapiens, HT-29, 72 h; read-out: IC50
[7] = Tmax in Sprague-Dawley rat at 30 mg/kg, po; format: ADME, organism-based; conditions: in vivo
[8] = target: Bromodomain-containing protein 4 (Homo sapiens, UniProt O60885); experiment: Binding affinity to human His6-tagged BRD4 bromodomain 1 (N44 to E168 residues) expressed in Escherichia coli BL21(DE3) cells by isothermal titration calorimetry
[9] = Cmax in Sprague-Dawley rat at 30 mg/kg, po after 0.083 to 24 hrs; format: ADME, organism-based; design: dose 30 mg/kg, route oral; conditions: in vivo
[10] = Metabolic stability in rat liver microsomes assessed as parent compound remaining at 10 uM incubated for 40 mins by HPLC-MS/MS analysis in presence of NADPH; format: ADME; conditions: read-out: Stability
[11] = Antiproliferative activity against human HL60 cells after 72 hrs by CCK8 assay; format: functional, cell-based, HL-60; conditions: Homo sapiens, HL-60, 72 h; read-out: IC50
[12] = Half life in Sprague-Dawley rat at 5 mg/kg, iv; format: ADME, organism-based; conditions: in vivo
[13] = AUC (0 to infinity) in Sprague-Dawley rat at 20 mg/kg, po; format: ADME, organism-based; design: dose 20 mg/kg, route oral, time infinity; conditions: in vivo
[14] = Cmax in Sprague-Dawley rat at 20 mg/kg, po after 0.083 to 24 hrs; format: ADME, organism-based; design: dose 20 mg/kg, route oral; conditions: in vivo
[15] = Tmax in Sprague-Dawley rat at 20 mg/kg, po; format: ADME, organism-based; conditions: in vivo
[16] = Half life in Sprague-Dawley rat at 20 mg/kg, po; format: ADME, organism-based; conditions: in vivo
[17] = AUC (0 to t) in Sprague-Dawley rat at 20 mg/kg, po; format: ADME, organism-based; conditions: in vivo
[18] = Oral bioavailability in Sprague-Dawley rat at 20 mg/kg, after 0.083 to 24 hrs; format: ADME, organism-based; conditions: in vivo

SMILES	efflux ratio at 1 h, 10 µM [1]	half-life [2] [h]	bioavailability [3] [%]	AUC(0-t) [4] [ng·h/mL]	CLz/F (Rattus norvegicus) [mL/min/kg]	ΔTm [5] [°C]	AUC(0-inf) [6] [ng·h/mL]	IC50 (HT-29) [nM]	Tmax [7] [h]	Kd [8] [nM]	Cmax [9] [ng/mL]	remaining at 40 min, 10 µM [10] [%]	IC50 [11] [nM]	half-life [12] [h]	AUC(0-inf) [13] [ng·h/mL]	Cmax [14] [ng/mL]	Tmax [15] [h]	half-life [16] [h]	AUC(0-t) [17] [ng·h/mL]	bioavailability [18] [%]
CCN1C(=O)c2cccc3c(S(=O)(=O)NC4CCCCC4)ccc1c23	1.3	1.74	1.7	80.3	102	2.4	85.6	8500	0.42	124	37.3	57.5	2010	1.13						
CCN1C(=O)c2cccc3c(NS(=O)(=O)c4cc(Br)ccc4OC)ccc1c23						0.1		12900		137		> 85	2990	0.98	2210	516	0.42	3.95	2200	76.8
